Results taken from ChEMBL document CHEMBL2176870 (J Med Chem, 2012).
Values after ≈ are worked out from the molar mass of the structure shown.

Key:
[1] = tested on: Staphylococcus aureus; assay: Antibacterial activity against Staphylococcus aureus CIP54.146 after 18 hrs by broth microdilution method; format: functional; conditions: CIP54.146, 18 h
In short: (§1)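 CLSI broth microdilution with serial 2-fold dilutions from 0.06 to 64 μg/mL. Cation-adjusted Mueller–Hinton broth, inoculum 5 × 10^5 CFU/mL, incubated at 35 °C for 18 h. MIC taken as the lowest concentration with no visible growth.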

[2] = tested on: Streptococcus pneumoniae; assay: Antibacterial activity against Streptococcus pneumoniae D39 after 18 hrs by broth microdilution method; format: functional; conditions: D39, 18 h
In short: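 CLSI broth microdilution with 2-fold dilutions from 0.06 to 64 μg/mL. Cation-adjusted Mueller–Hinton broth with 2.5% lysed horse blood, inoculum 5 × 10^5 CFU/mL, grown at 35 °C for 18 h in 5% CO2. MIC is the lowest concentration showing no visible growth.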

[3] = target: T1, Enoyl-[acyl-carrier-protein] reductase [NADH] FabI (Escherichia coli K-12, UniProt P0AEK4); assay: Inhibition of Escherichia coli FabI using crotonoyl-CoA as substrate preincubated for 90 mins
T1 sequence (P0AEK4 whole entry): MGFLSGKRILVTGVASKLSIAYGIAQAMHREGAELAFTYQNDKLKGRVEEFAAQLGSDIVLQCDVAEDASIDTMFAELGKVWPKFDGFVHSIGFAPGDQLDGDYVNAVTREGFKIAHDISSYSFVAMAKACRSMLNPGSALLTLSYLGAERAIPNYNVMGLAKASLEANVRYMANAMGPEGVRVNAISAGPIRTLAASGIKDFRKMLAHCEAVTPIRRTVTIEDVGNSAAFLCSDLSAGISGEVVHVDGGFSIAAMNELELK
In short: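 Recombinant C-terminal 6-His-tagged E. coli FabI (40 nM) in 50 mM Hepes pH 7.5, 100 μM DTT, 0.006% Triton X-100. Enzyme preincubated with 20 μM NADH, 10 μM NAD+ and inhibitor in DMSO for 90 min at room temperature. Reaction started with 50 μM crotonoyl-CoA. 6–10 concentrations; IC50 by Langmuir fit.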

[4] = tested on: Enterococcus faecalis; assay: Antibacterial activity against Enterococcus faecalis ATCC 29212 after 18 hrs by broth microdilution method; format: functional; conditions: ATCC 29212, 18 h; in short: as §1
[5] = tested on: Escherichia coli; assay: Antibacterial activity against Escherichia coli C7 after 18 hrs by broth microdilution method; format: functional; conditions: C7, 18 h
[6] = target: T2, Enoyl-[acyl-carrier-protein] reductase [NADPH] FabI (Staphylococcus aureus, UniProt Q6GI75); assay: Inhibition of Staphylococcus aureus recombinant FabI using trans-2-octenoyl N-acetylcysteamine thioester as substrate preincubated for 60 mins
T2 sequence (Q6GI75 whole entry): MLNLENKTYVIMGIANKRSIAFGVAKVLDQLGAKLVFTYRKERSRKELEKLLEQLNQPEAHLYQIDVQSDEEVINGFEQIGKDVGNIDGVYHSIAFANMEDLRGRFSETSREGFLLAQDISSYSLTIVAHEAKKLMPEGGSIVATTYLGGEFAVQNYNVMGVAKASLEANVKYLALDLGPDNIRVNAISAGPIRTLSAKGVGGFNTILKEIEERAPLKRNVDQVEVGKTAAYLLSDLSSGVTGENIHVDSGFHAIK
In short: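 Recombinant S. aureus FabI (2 nM) in 50 mM ADA pH 6.5, 1 mM DTT, 0.006% Triton X-100, 50 mM NaCl. Preincubated 60 min at room temperature with 40 μM NADPH, 10 μM NADP+ and inhibitor in DMSO. Reaction started with 100 μM t-o-NAC. Inhibition versus untreated samples; IC50 by Langmuir fit.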

[7] = Cytotoxicity against human HepG2 cells; format: cell-based; conditions: read-out: ED50 (the source's name)

SMILES	MIC [1] [µg/mL]	MIC [2] [µg/mL]	IC50 [3] [nM]	MIC [4] [µg/mL]	MIC [5] [µg/mL]	IC50 [6] [nM]	CC50 [7] [µg/mL]
CCc1ccc(Oc2cccc(F)n2)c(O)c1	0.25 (≈ 1.07 µM)	> 64	590	> 32	4 (≈ 17.1 µM)	–	–
CCc1ccc(Oc2ccc(C(=O)CCCO)cc2)c(O)c1	0.062 (≈ 0.206 µM)	16 (≈ 53.3 µM)	–	> 32	4 (≈ 13.3 µM)	48	16 (≈ 53.3 µM)
CCc1ccc(Oc2ccc(NS(=O)(=O)C3CC3)cc2F)c(O)c1	1 (≈ 2.85 µM)	> 32	2300	> 32	16 (≈ 45.5 µM)	–	–
CCCNS(=O)(=O)c1ccc(Oc2ccc(CC)cc2O)c(F)c1	0.062 (≈ 0.175 µM)	16 (≈ 45.3 µM)	240	> 32	4 (≈ 11.3 µM)	–	–
CCCc1ccc(Oc2cccc(OC)c2)c(O)c1	1 (≈ 3.87 µM)	> 32	3100	> 32	16 (≈ 61.9 µM)	–	–
CCc1cc(O)c(Oc2ccc(C#N)cc2F)cc1F	0.062 (≈ 0.225 µM)	8 (≈ 29.1 µM)	–	32 (≈ 116 µM)	1 (≈ 3.63 µM)	31	16 (≈ 58.1 µM)
CCc1ccc(Oc2ccc(S(=O)(=O)CCC3OCCO3)cc2)c(O)c1	0.25 (≈ 0.661 µM)	> 32	380	> 32	16 (≈ 42.3 µM)	–	–
CCc1cc(O)c(Oc2ccc[nH]c2=O)cc1F	> 32	> 32	–	> 32	> 32	> 100000	–
OCc1ccc(Oc2cccc(F)n2)c(O)c1	4 (≈ 17 µM)	> 32	29000	> 32	> 32	–	–
CCCc1ccc(Oc2cccc(F)n2)c(O)c1	0.25 (≈ 1.01 µM)	64 (≈ 259 µM)	–	> 32	4 (≈ 16.2 µM)	–	–
Oc1cc(Cn2cncn2)ccc1Oc1cccc(F)n1	4 (≈ 14 µM)	> 32	5200	> 32	16 (≈ 55.9 µM)	–	–
CCc1ccc(Oc2ccc(C(=O)N3CCNC(=O)C3)cc2F)c(O)c1	1 (≈ 2.79 µM)	> 32	–	> 32	8 (≈ 22.3 µM)	28	> 32
Oc1cc(Cl)ccc1Oc1cccc(F)n1	0.25 (≈ 1.04 µM)	64 (≈ 267 µM)	550	> 32	0.25 (≈ 1.04 µM)	–	–
CCc1cc(O)c(Oc2cccnc2N)cc1F	0.5 (≈ 2.01 µM)	> 32	–	> 32	0.25 (≈ 1.01 µM)	56	–
CCc1cc(O)c(Oc2ccc(C(=O)O)cc2F)cc1F	8 (≈ 27.2 µM)	> 32	–	> 32	> 32	180	> 32
CCc1ccc(Oc2ccc(NCCCO)cc2F)c(O)c1	0.25 (≈ 0.819 µM)	> 32	1000	> 32	16 (≈ 52.4 µM)	–	–
Cc1ccc(-c2ccc(Oc3cccc(F)n3)c(O)c2)cc1	8 (≈ 27.1 µM)	16 (≈ 54.2 µM)	6500	> 32	8 (≈ 27.1 µM)	–	–
CCc1ccc(Oc2ccccc2NC)c(O)c1	4 (≈ 16.4 µM)	> 32	112000	> 32	> 32	–	–
Oc1cc(Cn2ccnc2)ccc1Oc1cccc(F)n1	16 (≈ 56.1 µM)	> 32	56000	> 32	> 32	–	–
CCc1ccc(Oc2ccc(S(C)(=O)=O)cc2)c(O)c1	0.25 (≈ 0.855 µM)	> 32	810	> 32	16 (≈ 54.7 µM)	–	–
CCCc1ccc(Oc2cccc(NC(C)=O)c2)c(O)c1	16 (≈ 56.1 µM)	> 32	44000	> 32	> 32	–	–
CCc1ccc(Oc2ccc(S(C)(=O)=O)cc2F)c(O)c1	0.25 (≈ 0.806 µM)	> 32	140	> 32	1 (≈ 3.22 µM)	–	–

SMILES	MIC [1] [µg/mL]	MIC [2] [µg/mL]	IC50 [3] [nM]	MIC [4] [µg/mL]	MIC [5] [µg/mL]	IC50 [6] [nM]	CC50 [7] [µg/mL]
CCCc1ccc(Oc2ccc(OC)cc2)c(O)c1	0.25 (≈ 0.968 µM)	> 32	230	> 32	4 (≈ 15.5 µM)	–	–
CCc1ccc(Oc2ccccc2N)c(O)c1	0.25 (≈ 1.09 µM)	> 32	160	> 32	4 (≈ 17.4 µM)	–	–
CCc1ccc(Oc2ccc(S(=O)(=O)NCCc3ccccn3)cc2F)c(O)c1	0.25 (≈ 0.6 µM)	> 32	150	> 32	16 (≈ 38.4 µM)	–	–
Oc1cc(CC(F)(F)F)ccc1Oc1cccc(F)n1	0.25 (≈ 0.87 µM)	> 64	–	> 32	4 (≈ 13.9 µM)	–	–
Oc1cc(C(O)C(F)(F)F)ccc1Oc1cccc(F)n1 (stereo unspecified)	1 (≈ 3.3 µM)	> 32	3400	> 32	16 (≈ 52.8 µM)	–	–
Oc1cc(C(F)=C(F)F)ccc1Oc1cccc(F)n1	1 (≈ 3.51 µM)	> 32	–	> 32	16 (≈ 56.1 µM)	–	–
CCc1ccc(Oc2cc(C)ccc2N)c(O)c1	1 (≈ 4.11 µM)	16 (≈ 65.8 µM)	42000	> 32	16 (≈ 65.8 µM)	–	–
CCc1ccc(Oc2ccc(/C(C)=N/OC)cc2F)c(O)c1	1 (≈ 3.3 µM)	16 (≈ 52.7 µM)	14000	> 32	> 32	–	–
CCc1cc(O)c(Oc2ccc(C(=O)N3CCNC(=O)C3)cc2F)cc1F	0.25 (≈ 0.664 µM)	> 32	–	> 32	4 (≈ 10.6 µM)	–	> 32
CCCNc1ccc(Oc2ccc(CC)cc2O)c(F)c1	0.25 (≈ 0.864 µM)	16 (≈ 55.3 µM)	850	> 32	16 (≈ 55.3 µM)	–	–
CCc1ccc(Oc2ccc(C(C)=O)cc2F)c(O)c1	0.062 (≈ 0.226 µM)	16 (≈ 58.3 µM)	110	16 (≈ 58.3 µM)	1 (≈ 3.65 µM)	–	–
COCc1ccc(Oc2cccc(F)n2)c(O)c1	4 (≈ 16 µM)	> 32	14000	> 32	16 (≈ 64.2 µM)	–	–
CCc1cc(O)c(Oc2cccnc2F)cc1F	0.062 (≈ 0.247 µM)	> 32	–	> 32	0.25 (≈ 0.995 µM)	13	–
CCc1ccc(Oc2ccc(S(=O)(=O)NCCO)cc2F)c(O)c1	0.25 (≈ 0.703 µM)	> 32	1200	> 32	16 (≈ 45 µM)	–	–
CC(C)Cc1ccc(Oc2cccc(F)n2)c(O)c1	1 (≈ 3.83 µM)	> 32	570	> 32	4 (≈ 15.3 µM)	–	–
CCc1ccc(Oc2ccc(N3CC(CNC(C)=O)OC3=O)cc2F)c(O)c1 (stereo unspecified)	4 (≈ 10.3 µM)	> 32	6100	> 32	> 32	–	–
Cc1ccc(Oc2cccc(F)n2)c(O)c1	4 (≈ 18.2 µM)	> 32	3500	> 32	16 (≈ 73 µM)	–	–
Oc1cc(CCCn2cncn2)ccc1Oc1cccc(F)n1	4 (≈ 12.7 µM)	> 32	6900	> 32	> 32	–	–
Oc1cc(Br)ccc1Oc1cccc(F)n1	0.25 (≈ 0.88 µM)	64 (≈ 225 µM)	120	> 32	1 (≈ 3.52 µM)	–	–
CCc1ccc(Oc2ccc(S(N)(=O)=O)cc2F)c(O)c1	0.25 (≈ 0.803 µM)	> 32	860	> 32	1 (≈ 3.21 µM)	–	–
Oc1cc(Cl)ccc1Oc1ccc(Cl)cc1Cl [TRICLOSAN]	0.031 (≈ 0.107 µM)	8 (≈ 27.6 µM)	–	2 (≈ 6.91 µM)	0.125 (≈ 0.432 µM)	–	2 (≈ 6.91 µM)
